Measured values from article PMC5984530 (Proceedings of the National Academy of Sciences of the …, 2018).
Numbering of substitutions follows the chain as printed. Blank lines part the entries; values can stand above or below the compound they belong to.

How the values were obtained:
HlCHIL1 protein = target: T1, HlCHIL1 protein (Humulus lupulus, UniProt A0A2U7XUH7); assay: Differential scanning fluorimetry; format: binding; settings: for ΔTmmax: wild-type HlCHIL1, thermal shift dose-response; for binding to CHIL1 protein (in words): wild-type HlCHIL1, differential scanning fluorimetry
T1 sequence (A0A2U7XUH7 1-214): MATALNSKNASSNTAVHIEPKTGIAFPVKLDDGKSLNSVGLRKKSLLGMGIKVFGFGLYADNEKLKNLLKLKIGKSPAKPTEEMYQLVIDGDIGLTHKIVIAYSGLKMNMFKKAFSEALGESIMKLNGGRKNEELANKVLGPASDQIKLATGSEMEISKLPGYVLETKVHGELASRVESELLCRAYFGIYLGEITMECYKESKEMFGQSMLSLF
How it was run: (§1)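 Purified HlCHIL protein (wild-type or point mutant), 5 μM, was mixed with Protein Thermal Shift buffer and dye. Test ligand was serially diluted from 250 μM to 0.12 μM (12 points). Melting was followed on a real-time PCR instrument. Kd and ΔTmmax were fitted from the dose–response of thermal shift against ligand concentration.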

CHIL1^V139F = target: T2, CHIL1^V139F (Humulus lupulus, UniProt A0A2U7XUH7, V139F); assay: Differential scanning fluorimetry binding assay with CHIL1 V139F mutant
T2 sequence (A0A2U7XUH7 1-214 V139F): T1 sequence (A0A2U7XUH7 1-214) with V139F
How it was run: as §1

CHIL1^A143F = target: T3, CHIL1^A143F (Humulus lupulus, UniProt A0A2U7XUH7, A143F); assay: Differential scanning fluorimetry binding assay with CHIL1 A143F mutant; settings: thermal shift dose-response
T3 sequence (A0A2U7XUH7 1-214 A143F): T1 sequence (A0A2U7XUH7 1-214) with A143F
How it was run: as §1

CHIL1^V139F/A143F = target: T4, CHIL1^V139F/A143F (Humulus lupulus, UniProt A0A2U7XUH7, A143F/V139F); format: binding; settings: thermal shift dose-response
T4 sequence (A0A2U7XUH7 1-214 V139F/A143F): T1 sequence (A0A2U7XUH7 1-214) with V139F, A143F

His-tagged CHIL1 = target: T5, His-tagged CHIL1 (Humulus lupulus, UniProt A0A2U7XUH7); assay: Protein-metabolite interaction assay; format: binding
T5 sequence (A0A2U7XUH7 1-214): T1 sequence (A0A2U7XUH7 1-214)
How it was run: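 His-tagged CHIL1 was expressed in E. coli BL21 and purified by Ni-NTA. Protein (30 μg) was incubated for 8 h at 4 °C with yeast extract (about 200 μM N/NC, 5 μM DMX) in 50 mM Tris·HCl pH 7.5 with 20% methanol. Protein was captured on MagneHis Ni beads. Bead-bound and supernatant compounds were extracted with ethyl acetate and measured by LC-QQQ-MS/MS (MRM 341.0→165.0). Beads alone were the control; n = 3.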

CHIL2 = target: T6, CHIL2 (Humulus lupulus, UniProt A0A2U7XUE3); assay: Protein-metabolite interaction assay; format: binding; settings: same incubation conditions, 8 h at 4 °C
T6 sequence (A0A2U7XUE3 1-209): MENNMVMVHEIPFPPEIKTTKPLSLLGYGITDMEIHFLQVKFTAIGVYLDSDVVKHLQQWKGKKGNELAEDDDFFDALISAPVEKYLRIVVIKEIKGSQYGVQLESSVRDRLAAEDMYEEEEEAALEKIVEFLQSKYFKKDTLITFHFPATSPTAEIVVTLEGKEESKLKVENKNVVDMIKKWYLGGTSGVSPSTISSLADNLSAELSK

CHS_H1 = target: T7, CHS_H1 (Humulus lupulus, UniProt Q9FEY5); assay: In vitro chalcone synthase assay, kinetic parameters, CHS_H1 alone; format: biochemical; settings: 2 μg CHS_H1; other substrate fixed: 150 μM malonyl-CoA or 40 μM p-coumaroyl-CoA
T7 sequence (Q9FEY5 1-389): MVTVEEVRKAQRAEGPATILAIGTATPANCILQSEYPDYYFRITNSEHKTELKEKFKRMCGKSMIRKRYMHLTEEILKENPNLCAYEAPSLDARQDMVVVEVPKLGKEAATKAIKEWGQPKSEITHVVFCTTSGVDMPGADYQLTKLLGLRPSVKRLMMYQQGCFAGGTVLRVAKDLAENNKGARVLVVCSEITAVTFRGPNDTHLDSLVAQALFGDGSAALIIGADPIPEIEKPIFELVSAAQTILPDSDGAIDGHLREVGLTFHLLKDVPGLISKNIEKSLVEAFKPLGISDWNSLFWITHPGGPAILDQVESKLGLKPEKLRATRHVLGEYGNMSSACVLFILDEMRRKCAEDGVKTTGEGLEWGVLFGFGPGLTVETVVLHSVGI
How it was run: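 Purified recombinant CHS_H1 (2 μg) was run in standard reactions: 50 mM Tris·HCl pH 7, 0.1 mg/mL BSA, 30 °C, 60 min. One substrate was fixed (40 μM p-coumaroyl-CoA or 150 μM malonyl-CoA) while the other was varied. Products were extracted and quantified. Apparent Km came from Hanes plots; n = 3, means ± SD.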

Structure (SMILES): CC(C)=CCc1c(O)cc(O)c(C(=O)/C=C/c2ccc(O)cc2)c1O [DMX, demethylxanthohumol]
Kd (HlCHIL1 protein): 25.1 µM
ΔTmmax (HlCHIL1 protein): 10.23 °C
Kd (CHIL1^V139F): 10 µM
ΔTmmax (CHIL1^V139F; CHIL1^V139F, thermal shift dose-response): 10.15 °C
ΔTmmax (CHIL1^A143F): 10.87 °C
ΔTmmax (CHIL1^V139F/A143F): 5.26 °C
enrichment of DMX levels by CHIL1 protein (bound vs solution) (His-tagged CHIL1; incubation 8 h at 4 °C with yeast extract (DMX/6PN/8PN)): 14.2 fold
ratio of (DMX)/(total DMX) in CHIL1-bound chemical mixture (His-tagged CHIL1; incubation 8 h at 4 °C, n = 3): 19.7%
ratio of (DMX)/(total DMX) in solution (His-tagged CHIL1; supernatant, incubation 8 h at 4 °C): 1.39%
CHIL2-associated compound (in words) (CHIL2): no CHIL2-associated DMX or 8PN were detected

Structure (SMILES): CC(C)=CCc1c(O)cc2c(c1O)C(=O)C[C@@H](c1ccc(O)cc1)O2 [6PN, 6-prenylnaringenin]
binding to CHIL1 protein (in words) (HlCHIL1 protein): no such binding could be detected

Structure (SMILES): CC(C)=CCc1c(O)cc(O)c2c1O[C@H](c1ccc(O)cc1)CC2=O [8PN, 8-prenylnaringenin]
binding to CHIL1 protein (in words) (HlCHIL1 protein): no such binding could be detected
CHIL2-associated compound (in words) (CHIL2): no CHIL2-associated DMX or 8PN were detected

Structure (SMILES): O=C1C[C@@H](c2ccc(O)cc2)Oc2cc(O)cc(O)c21 [N, naringenin]
binding to CHIL1 protein (in words) (HlCHIL1 protein): no such binding could be detected

Second part, the compound after the results:

Kcat (CHS_H1): 0.21 ± 0.02 s^−1 × 10^−3
Km (CHS_H1): 4.82 ± 0.99 µM
Structure (SMILES): CC(C)(COP(=O)(O)OP(=O)(O)OC[C@H]1O[C@@H](n2cnc3c(N)ncnc32)[C@H](O)[C@@H]1OP(=O)(O)O)[C@@H](O)C(=O)NCCC(=O)NCCSC(=O)/C=C/c1ccc(O)cc1 [p-Coumaroyl-CoA]

ΔTmmax (HlCHIL1 protein): 5.0 °C
Structure (SMILES): CCCCCCCCCCCC(=O)O [lauric acid]

binding to CHIL1 protein (in words) (HlCHIL1 protein): no such binding could be detected
Structure (SMILES): COc1cc(O)c(CC=C(C)C)c(O)c1C(=O)/C=C/c1ccc(O)cc1 [XN, 3′-prenyl-6′-O-methylchalconaringenin]

Kcat (CHS_H1): 0.24 ± 0.03 s^−1 × 10^−3
Km (CHS_H1): 10.1 ± 2.99 µM
Structure (SMILES): CC(C)(COP(=O)(O)OP(=O)(O)OC[C@H]1O[C@@H](n2cnc3c(N)ncnc32)[C@H](O)[C@@H]1OP(=O)(O)O)[C@@H](O)C(=O)NCCC(=O)NCCSC(=O)CC(=O)O [Malonyl-CoA]

Kd (HlCHIL1 protein): 3.45 µM
ΔTmmax (HlCHIL1 protein): 3.55 °C
Structure (SMILES): CCCCCCCCCCCCCC(=O)O [myristic acid]
